This is an account of results in ChEMBL document CHEMBL1146568, “Xanthones and benzophenones from the stems of Garcinia multiflora” (J Nat Prod, 2003).

Data set [1] concerns Radical scavenging activity. Kind of data set: Antioxidant activity assessed as DPPH radical scavenging activity. Format: functional. The essentials: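 Test sample in EtOH mixed with a 0.1 mM DPPH solution in EtOH (concentration before mixing). Absorbance read at 517 nm after 20 min. Scavenging taken as the drop in DPPH absorbance, expressed as a percentage of a DPPH control without sample. Catechin served as the positive control.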
Background: Loss of DPPH colour is used to gauge radical scavenging.

Data set [2] in a line: Toxicity against brine shrimp. Format: organism-based. The following applies: artemia, in vivo; read-out: LD50 (the source's name).

One may read the IC50 as the concentration needed to halve the response being measured. Take `O=C(c1cccc(O)c1)c1c(O)cc(O)cc1O`: the half-inhibitory concentration (IC50) in data set [1] was found to be 66.3 µM. Besides, the LC50 in data set [2] is greater than 100 µM.

In the case of `COc1cc(O)cc(O)c1C(=O)c1ccc(O)c(O)c1`, the IC50 in data set [1] is 7.8 µM. In data set [2], the LC50 is greater than 100 µM.

With `COc1ccc2cc3[n+](cc2c1OC)CCc1cc2c(cc1-3)OCO2` [BERBERINE CHLORIDE], the LC50 in data set [2] worked out at 67 µM.

Consider `Oc1cc(O)c2c(c1)OC(c1ccc(O)c(O)c1)C(O)C2` (configuration not stated) [CATECHIN], for which the IC50 in data set [1] was found to be 2.53 µM.

On to `CC(C)=CCC/C(C)=C/CC1(CC=C(C)C)C(=O)C(O)=Cc2oc3cc(O)cc(O)c3c(=O)c21` (configuration not stated) [GARCINIANONE A], for which, in data set [1], the IC50 was 107 µM. The LC50 in data set [2] was 7.7 µM.

As to `CC(C)=CCC/C(C)=C\CC1(CC=C(C)C)C(=O)C(O)=Cc2oc3cc(O)cc(O)c3c(=O)c21` (configuration not stated) [GARCINIANONE B], the IC50 in data set [1] was 145 µM. The LC50 in data set [2] is 25.8 µM.

As for `O=C(c1ccc(O)c(O)c1)c1c(O)cc(O)cc1O` [MACLURIN], in data set [1], the 50% inhibitory concentration (IC50) came out at 5.3 µM. Also, in data set [2], the LC50 was determined as 43.1 µM.
